Measured values taken from publication PMC2806602 (The Journal of neuroscience : the official journal of the …, 2009).
Numbering of substitutions follows the chain as printed.

Legend:
GluRδ2^Lc = target: T1, GluRδ2^Lc (Rattus norvegicus, UniProt Q63226, A654T); type: cell-based; settings: for spontaneously active current relative to baseline with Ba^2+: 0.5 mM Ba^2+ exchanged with 0.5 mM of the divalent cation
T1 sequence (Q63226 24-1007 A654T): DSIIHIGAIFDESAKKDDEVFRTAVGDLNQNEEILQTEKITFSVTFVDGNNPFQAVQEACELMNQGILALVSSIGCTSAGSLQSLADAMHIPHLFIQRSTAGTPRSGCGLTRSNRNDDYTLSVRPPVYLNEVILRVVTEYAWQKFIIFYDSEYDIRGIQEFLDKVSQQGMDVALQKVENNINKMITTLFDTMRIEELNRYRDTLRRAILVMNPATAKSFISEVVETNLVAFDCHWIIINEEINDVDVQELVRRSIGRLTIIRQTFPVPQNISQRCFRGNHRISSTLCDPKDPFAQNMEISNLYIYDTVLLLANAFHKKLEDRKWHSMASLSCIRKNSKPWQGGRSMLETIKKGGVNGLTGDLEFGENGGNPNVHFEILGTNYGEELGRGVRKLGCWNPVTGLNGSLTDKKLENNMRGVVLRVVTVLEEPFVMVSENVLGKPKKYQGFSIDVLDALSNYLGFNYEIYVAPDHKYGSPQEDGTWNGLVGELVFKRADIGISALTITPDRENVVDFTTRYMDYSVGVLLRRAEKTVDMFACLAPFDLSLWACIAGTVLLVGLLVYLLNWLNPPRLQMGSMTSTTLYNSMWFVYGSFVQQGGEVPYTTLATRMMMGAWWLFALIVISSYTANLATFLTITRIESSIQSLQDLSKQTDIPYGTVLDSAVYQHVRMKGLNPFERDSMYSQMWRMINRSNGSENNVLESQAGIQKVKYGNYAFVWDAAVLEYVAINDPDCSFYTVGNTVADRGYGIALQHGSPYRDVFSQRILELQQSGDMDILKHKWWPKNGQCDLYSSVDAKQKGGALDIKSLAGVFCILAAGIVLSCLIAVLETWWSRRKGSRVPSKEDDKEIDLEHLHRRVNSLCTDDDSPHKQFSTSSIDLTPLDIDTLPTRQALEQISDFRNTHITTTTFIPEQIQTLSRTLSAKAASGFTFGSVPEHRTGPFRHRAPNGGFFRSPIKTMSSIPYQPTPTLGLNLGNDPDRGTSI

GluRδ2^Wt = target: T2, GluRδ2^Wt (Rattus norvegicus, UniProt Q63226); assay: Two-electrode voltage-clamp recordings in Xenopus oocytes expressing GluRδ2^Wt; type: cell-based; settings: 0.5 mM Ba^2+ exchanged with 0.5 mM of the divalent cation
T2 sequence (Q63226 24-1007): T1 sequence (Q63226 24-1007 A654T) with T631A
Outline: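 Oocytes injected with wild-type receptor cRNA the day after excision and collagenase treatment. Two-electrode voltage clamp at −40 mV and 23°C, 24–72 h post-injection. Bath: 90 mM NaCl, 3 mM KCl, 0.5 mM BaCl2, 10 mM HEPES, pH 7.6. Ba2+ was replaced by 0.5 mM Mg2+, Zn2+, Mn2+, Sr2+ or Ca2+, or Ca2+ was raised stepwise. Choline or NMDG chloride kept osmolarity and Cl− constant. Baseline was current without Ca2+.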

SMILES | modulation of GluRδ2^Lc currents by extracellular Na^+ (GluRδ2^Lc; current-voltage relationship at 0, 30, 60, 90 mM Na^+, -60 to +30 mV) | spontaneously active current relative to baseline with Ba^2+ (GluRδ2^Lc) | effect of divalent cation on currents at GluRδ2^Wt (GluRδ2^Wt)
[Na+] [Na^+] | does not modulate GluRδ2 |  | 
[Mn+2] [Mn^2+] |  | 2.66 ± 0.13 | no changes were observed
[Mg+2] [Mg^2+] |  | 1.06 ± 0.01 | 

Now from value to molecule:

modulation of GluRδ2^Lc currents by extracellular Na^+ (GluRδ2^Lc; current-voltage relationship at 0, 30, 60, 90 mM Na^+, -60 to +30 mV) | spontaneously active current relative to baseline with Ba^2+ (GluRδ2^Lc) | effect of divalent cation on currents at GluRδ2^Wt (GluRδ2^Wt) | SMILES
 | 1.33 ± 0.02 | no changes were observed | [Zn+2] [Zn^2+]
 | 1.33 ± 0.05 | no changes were observed | [Sr+2] [Sr^2+]
